TAAR1 ag = human TAAR1 agonism; activation, % at 3 µM; CHO RD-HGA16 TAAR1, Fluo-8 calcium fluorescence; vehicle wells 0%, saturating PEA agonist 100%; Q96RJ0; actives 0.99% (n = 360,000);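 active means activation above the mean activation of all test compounds in the run plus 3 SD, cut at about 38% in these data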
Target sequence (Q96RJ0 whole entry, looked up): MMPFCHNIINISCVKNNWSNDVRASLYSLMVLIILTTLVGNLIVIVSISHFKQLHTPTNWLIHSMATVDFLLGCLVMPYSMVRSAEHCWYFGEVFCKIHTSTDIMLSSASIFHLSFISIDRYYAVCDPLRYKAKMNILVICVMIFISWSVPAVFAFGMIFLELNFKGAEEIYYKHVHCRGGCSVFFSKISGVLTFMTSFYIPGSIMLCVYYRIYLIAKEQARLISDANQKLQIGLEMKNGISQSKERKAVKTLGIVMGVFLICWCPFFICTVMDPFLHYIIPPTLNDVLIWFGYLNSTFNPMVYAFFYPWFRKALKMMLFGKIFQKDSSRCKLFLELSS
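Signal – calcium-sensitive Fluo-8 signal, excitation 470-495, emission 515-575 nm · System – RD-HGA16 (CHO) cells co-expressing Gα16 and hTAAR1 · Incubation – 17-24 h seeding, 75 min 37 °C dye, 30 min RT · Compound dosing – 3 µM single concentration · Repeats – no replicates (n 1)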
CHRM4 agonist = agonists of human muscarinic M4 receptor (CHRM4) | P08173 | CHO-K1 hM4/Gqi5, Fluo-8 calcium fluorescence; vehicle 0%, full acetylcholine response 100% | activation, % at 3 µM | actives 0.14% (n = 360,000) | AID 624127;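 active means activation above the run mean over all test wells plus 3 SD, cut at about 32% in these data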;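 further: peak over basal fluorescence ratio per well then scaled between controls; 0% = DMSO wells and 100% = acetylcholine at EC100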
TAAR1 antagonist = human TAAR1 antagonism. Q96RJ0. AID 624466. CHO RD-HGA16 TAAR1, Fluo-8 calcium fluorescence, antagonist. actives 1.5% (n = 360,000). inhibition, % at 3 µM;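 active means inhibition above a per-plate cutoff, the mean inhibition of test compounds on that plate plus 3 SD, cut at about 49% in these data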;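 further: 0% = DMSO plus EC80 beta-PEA response and 100% = DMSO alone without agonist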
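Test system – hTAAR1-expressing CHO RD-HGA16 cells, Gα16-coupled · Reagent – β-PEA at EC80 concentration, post-compound challenge · Compound dosing – 3 µM, single point · Timing – 140 s kinetic read after compound, 140 s after agonist · Detection – Fluo-8 intracellular calcium dye fluorescence, real-time kinetic reads · Control set – DMSO and EC80 PEA controls · Repeats – n of 1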
M4 antag = blocks acetylcholine activation of human M4 receptor. actives 0.73% (n = 360,000). P08173. CHO-hM4 cells, ACh EC80, Fluo-8 calcium fluorescence. inhibition, % at 3 µM. AID 624125;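 active means inhibition above its plate's cutoff, the mean inhibition of sample wells plus 3 SD, cut at about 27% in these data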;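 further: 0% = acetylcholine EC80 with DMSO and 100% = DMSO without agonist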
M4 PAM = CHRM4 positive allosteric modulation; P08173; CHO-K1 hM4/Gqi5, Fluo-8 calcium fluorescence, ACh EC20; 0% = ACh EC20, 100% = maximal ACh; activation, % at 3 µM; actives 0.4% (n = 360,000); AID 624126;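 active means activation above its plate's cutoff, the mean activation of sample wells plus 3 SD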
TAAR1 ag conf = confirmation of human TAAR1 agonists; shares compounds with TAAR1 ag; actives 82% (n = 2,400); CHO RD-HGA16 TAAR1, Fluo-8 calcium fluorescence; scaled: DMSO 0%, maximal phenethylamine 100%; activation, % at 3 µM;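 active means activation above a cutoff set at the run's mean compound activation plus 3 SD, cut at about 39% in these data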
Ga16 nonsel ag = nonselective agonist in parental cells, TAAR1 agonist counter-screen | activation, % at 3 µM | shares compounds with TAAR1 ag | actives 50% (n = 2,400) | AID 651787 | CHO-Ga16 parental, Fluo-8 calcium fluorescence; normalized to maximal ATP response, DMSO zero;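 active means activation above the run cutoff, the mean activation over all tested wells plus 3 SD, cut at about 12% in these data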;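 further: 0% = DMSO wells and 100% = maximal ATP response on the peak over basal ratio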
TAAR1 desensitize = counter-screen for human TAAR1 agonists: agonists that desensitize TAAR1; shares compounds with TAAR1 ag; CHO RD-HGA16 hTAAR1, Fluo-8 calcium, beta-PEA response inhibition; inhibition, % at 3 µM; actives 46% (n = 2,400);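 active means inhibition above the run cutoff, the mean inhibition of all test compounds plus 3 SD, cut at about 49% in these data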;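 further: beta-PEA stimulus applied at its EC80; loss of beta-PEA calcium signal after compound pretreatment read as receptor desensitization; 0% = DMSO with beta-PEA at EC80 and 100% = DMSO alone without agonist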
Ga16 nonsel ant = nonselective Ga16 antagonism, counter-screen; shares compounds with TAAR1 ag; CHO-Ga16 ATP-induced calcium, Fluo-8 fluorescence; inhibition, % at 3 µM; actives 39% (n = 2,400); AID 651952;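 active means inhibition above the plate's mean compound inhibition plus 3 SD, computed per plate, cut at about 22% in these data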;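 further: 0% = EC80 ATP with DMSO and 100% = DMSO wells without ATP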
Numbers without * were called inactive. Compounds with a hit are over-represented: about 3% of the library has one in this group of screens.

Results for CCc1ccc(NC(=O)Cn2cnc3c(=O)n(C)c(=O)n(C)c32)cc1 ?
TAAR1 ag: 0; CHRM4 agonist: 2; TAAR1 antagonist: -15; M4 antag: -14; M4 PAM: 11

What do the screens show for `Cc1cc(N2CCC(C)CC2)nc(NCc2ccccc2)n1`?
TAAR1 ag: 60*; CHRM4 agonist: 24; TAAR1 antagonist: 36; M4 antag: 10; M4 PAM: -16; TAAR1 ag conf: 67*; Ga16 nonsel ag: 34*; TAAR1 desensitize: 53*; Ga16 nonsel ant: 31*

Results for CCOC(=O)C1(C)CCCN(C(=O)C(c2ccccc2)c2ccccc2)C1 (stereo unspecified) ?
TAAR1 ag: 1; CHRM4 agonist: 1; TAAR1 antagonist: -14; M4 antag: -18; M4 PAM: 6

Results for O=C(CCCC1=NS(=O)(=O)c2ccccc2N1)N1CCN(c2ccc(Cl)cc2)CC1 ?
TAAR1 ag: 6; CHRM4 agonist: 11; TAAR1 antagonist: 11; M4 antag: -13; M4 PAM: -3

How did CSc1n[nH]c(-c2cccs2)n1 do in these assays?
TAAR1 ag: -1; TAAR1 antagonist: 4

Results for Cc1ccc(C(=O)C[n+]2ccc3ccccc3c2)cc1 ?
TAAR1 ag: 1; CHRM4 agonist: 1; TAAR1 antagonist: 5; M4 antag: -8; M4 PAM: -8

Results for CCOc1ccc(Cl)cc1-c1cc(C(=O)NCCOC)[nH]n1 ?
TAAR1 ag: -2; CHRM4 agonist: 0; TAAR1 antagonist: -7; M4 antag: -12; M4 PAM: -1

How did CCOC(=O)CP(=O)(c1ccccc1)c1ccccc1 do in these assays?
TAAR1 ag: -2; CHRM4 agonist: 0; TAAR1 antagonist: -3; M4 antag: 4; M4 PAM: 4

What do the screens show for `CCCS(=O)(=O)NC(=O)C1(C)CCN(C(=O)c2ccc3c(c2)OCO3)C1` (stereo unspecified)?
TAAR1 ag: 1; CHRM4 agonist: 1; TAAR1 antagonist: 10; M4 antag: 4; M4 PAM: -2

Results for O=C(Nc1ccc(Cl)cc1C(F)(F)F)c1ccc(Cl)cc1 ?
TAAR1 ag: 75*; CHRM4 agonist: -1; TAAR1 antagonist: 31; M4 antag: 0; M4 PAM: -2; TAAR1 ag conf: 20; Ga16 nonsel ag: -1; TAAR1 desensitize: 19; Ga16 nonsel ant: 9

What do the screens show for `Cc1cc(Nc2ccc(Cl)cc2)nc(NCc2ccccc2)n1`?
TAAR1 ag: 55*; CHRM4 agonist: 9; TAAR1 antagonist: -8; M4 antag: 0; M4 PAM: -1; TAAR1 ag conf: 81*; Ga16 nonsel ag: 35*; TAAR1 desensitize: 53*; Ga16 nonsel ant: 29*

What do the screens show for `FC(F)(F)c1cc(-c2ccco2)nc(NCCc2ccccc2)n1`?
TAAR1 ag: 55*; CHRM4 agonist: -1; TAAR1 antagonist: 11; M4 antag: -8; M4 PAM: 11; TAAR1 ag conf: 83*; Ga16 nonsel ag: 1; TAAR1 desensitize: 34; Ga16 nonsel ant: 9

Results for CCN(c1ccccc1)S(=O)(=O)c1ccc(C(=O)N2CCN(c3ccccc3F)CC2)cc1 ?
TAAR1 ag: 0; CHRM4 agonist: 4; TAAR1 antagonist: 5; M4 antag: 11; M4 PAM: -7

Results for Cc1cc2nc3n(c2cc1C)CC1CC(C(=O)NCCc2cccs2)N(C)C31 (stereo unspecified) ?
TAAR1 ag: 101*; CHRM4 agonist: 3; TAAR1 antagonist: 69*; M4 antag: -12; M4 PAM: 6; TAAR1 ag conf: 81*; Ga16 nonsel ag: 2; TAAR1 desensitize: 71*; Ga16 nonsel ant: 8

What do the screens show for `CS(=O)(=O)c1ccc(S(=O)(=O)NCC2CCN(C(=O)C(=O)c3cc4ccccc4o3)CC2)cc1`?
TAAR1 ag: 2; TAAR1 antagonist: -9

What do the screens show for `O=C1NC[C@H](CCCCN2CCN(CCc3ccccc3)C(=O)C2=O)N(CCC2CCCCC2)C1=O`?
TAAR1 ag: 4; CHRM4 agonist: 1; TAAR1 antagonist: 11; M4 antag: 1; M4 PAM: 4

How did CC1CCN(C(=O)c2[nH]cnc2C(=O)N(C)CCO)CC1 do in these assays?
TAAR1 ag: 4; TAAR1 antagonist: -7

What do the screens show for `O=C1CN=C(Nc2ccccc2Cl)N1c1ccccc1`?
TAAR1 ag: 11; CHRM4 agonist: 0; TAAR1 antagonist: -7; M4 antag: -2; M4 PAM: 1

How did COC(=O)c1cc2c(c3c4ccccc4n(S(=O)(=O)c4ccccc4)c13)C(=O)N(C)C2 do in these assays?
TAAR1 ag: 0; TAAR1 antagonist: -28

How did COc1ccc2c(OC)cc(=O)n(C)c2c1 do in these assays?
TAAR1 ag: 68*; CHRM4 agonist: 1; TAAR1 antagonist: -14; M4 antag: -1; M4 PAM: 5; TAAR1 ag conf: 7; Ga16 nonsel ag: 5; TAAR1 desensitize: 6; Ga16 nonsel ant: 4

How did COc1ccc2c(c1)c(C(=O)CN1CCc3ccccc3C1)c(C)n2C do in these assays?
TAAR1 ag: 69*; CHRM4 agonist: 2; TAAR1 antagonist: -10; M4 antag: -5; M4 PAM: -4; TAAR1 ag conf: 86*; Ga16 nonsel ag: 1; TAAR1 desensitize: 33; Ga16 nonsel ant: 1

Results for Cc1ccc(Nc2nc(N)nc(CN3CCc4ccccc4C3)n2)cc1 ?
TAAR1 ag: 52*; CHRM4 agonist: -1; TAAR1 antagonist: 5; M4 antag: -8; M4 PAM: 5; TAAR1 ag conf: 69*; Ga16 nonsel ag: -1; TAAR1 desensitize: -2; Ga16 nonsel ant: 1

What do the screens show for `C#CCN1CC(COCCCC)Oc2cccc(Oc3ccc(C(C)(C)C)c(C)c3)c2S1(=O)=O` (stereo unspecified)?
TAAR1 ag: -1; TAAR1 antagonist: -6

High-throughput results as filed in PubChem.
